The nature of series [1]: Study 3: safety, treatment-emergent adverse events. Format: in vivo, human. The settings on record: BISO 10 mg, RAMI 10 mg alone or together, % of subjects in the Safety population in each treatment group.
A short description of series [2]: Bioequivalence studies 1 and 2: PK summary across both treatments and studies. Format: in vivo, human. In short, it runs like this: (§1)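 Single-center, randomized, open-label, laboratory-blinded, two-period, two-sequence crossover in healthy volunteers. Each subject got one oral dose of the fixed-dose combination or the co-administered reference tablets with ~240 ml water after a 10-h fast. Washout was at least 21 days. Parent drugs were measured in plasma by LC-MS after protein precipitation. Noncompartmental analysis used actual times, with t½ = ln(2)/λz.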

Series [3] is classed as in vivo. The settings on record: human, plasma, po, 10 mg. In short, it runs like this: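 Single-center, randomized, open-label, three-period, six-sequence crossover in healthy volunteers. Each drug was given alone and with the other as a single oral dose after a 10-h fast. Blood was sampled to 72 h, and washout was at least 21 days. Plasma was analysed by LC-MS with stable isotope-labeled internal standards. Noncompartmental parameters: AUC0-T by linear trapezoidal rule, AUC∞ = AUC0-T + Clast/λz.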

Series [4] is classed as in vivo. The note with it: human, plasma, oral, 5 mg. In a few lines: as §1
The format of series [5] is in vivo, human. In a few lines: as §1

For orientation: half-life means the time needed for the level to fall by half in the phase considered. The term AUC(0-inf) denotes total exposure, with the tail of the curve extrapolated. Lower therefore signals low exposure. What is called AUC(0-t) is the area under the concentration-time curve up to a stated or last time point. Lower therefore signals less exposure. One may read the Cmax as the maximum level reached in the sampled fluid or tissue. One may read the Tmax as the time at which the peak concentration occurs.

The structures appear in SMILES notation. Like-named read-outs stand apart in the source and are kept apart here.

For `CC(C)NCC(O)COc1ccc(COCCOC(C)C)cc1` (stereo not drawn) [BISO, bisoprolol], the “Subjects with at least one drug‐related TEAE” value in series [1] is 4 (13.8) n (%). In addition, the “time after dosing at which BISO peak concentrations were achieved” value in series [2] (across both treatments, studies 1 and 2, BISO 10 mg single oral dose, fasting) amounted to 2.33 h. Besides, the half-life in series [2] (human, plasma, oral) lay in the range of 10.7 to 10.9 h. Besides, in series [3], the AUC(0-inf) stood at 777 ng·h/mL, the AUC(0-t) was 732 ng·h/mL, the peak level (Cmax) was 42.6 ng/mL and the Tmax was determined as 2.33 h. Further, the half-life in series [3] was 11.2 h.

In series [4], `CCOC(=O)[C@H](CCc1ccccc1)N[C@@H](C)C(=O)N1[C@H](C(=O)O)C[C@@H]2CCC[C@@H]21` [RAMI, ramipril] yielded a half-life of 1.39 to 1.68 h. Further, in series [1], the “Subjects with at least one drug‐related TEAE” value is 3 (10.7) n (%). In addition, the “observed ISCV (intrasubject coefficient of variation) for Cmax” value in series [5] (Study 1, expected 32%) was determined as 36%. The same compound yielded a half-life in series [5] (human, plasma, oral, 10 mg) of 2.17 to 2.32 h. In addition, the “median time to ramipril peak concentration” value in series [2] (across both treatments and studies 1 and 2) is given as 0.50 h. In addition, in series [3], the AUC(0-inf) came out at 18.1 ng·h/mL, the AUC(0-t) came out at 17.1 ng·h/mL, the concentration peaked (Cmax) at 24.1 ng/mL and the Tmax was determined as 0.5 h. The compound further showed a half-life in series [3] of 2.03 h.

These data come from publication PMC8742637 (Clinical and Translational Science, 2021).
